In ChEMBL document CHEMBL3098105, “7,7'-Diazaindirubin--a small molecule inhibitor of casein kinase 2 in vitro and in cells” (Bioorg Med Chem, 2014):
pIC50: −log10 of the molar value.

Assays:
[1] = Antiproliferative activity against human HCC2998 cells after 3 days by sulforhodamine B assay; assay type: functional; settings: HCC 2998, 72 h
Outline: (§1)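 Tested in the NCI 60 cell line panel. GI50 is the concentration giving 50% inhibition of cell growth, and values are the mean of two series of tests.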

[2] = target: Testis-specific serine/threonine-protein kinase 2 (Homo sapiens) (UniProt Q96PF2); experiment: Inhibition of human TSSK2 assessed as residual activity at 1 uM relative to control
[3] = target: Mitogen-activated protein kinase kinase kinase 5 (Homo sapiens) (UniProt Q99683); experiment: Inhibition of human ASK1 assessed as residual activity at 1 uM relative to control
[4] = system: ACHN; experiment: Antiproliferative activity against human ACHN cells after 3 days by sulforhodamine B assay; assay type: functional; settings: 72 h; outline: as §1
[5] = target: Cyclin-dependent kinase 2/cyclin E1 (Homo sapiens) (UniProt P24864+P24941); experiment: Inhibition of CDK2/CycE (unknown origin) assessed as residual activity at 1 uM relative to control; assay type: protein-complex assay
[6] = target: T1, Casein kinase II (Homo sapiens) (UniProt P67870+P68400+P19784); experiment: Inhibition of human CK2 assessed as residual activity at 1 uM relative to control; assay type: protein-complex assay
[7] = system: SR; experiment: Antiproliferative activity against human SR cells after 3 days by sulforhodamine B assay; assay type: functional; settings: 72 h
[8] = target: Protein kinase C beta type (Homo sapiens) (UniProt P05771); experiment: Inhibition of human PKCbeta1 assessed as residual activity at 1 uM relative to control
[9] = target: Tyrosine-protein kinase Fes/Fps (Homo sapiens) (UniProt P07332); experiment: Inhibition of human Fes assessed as residual activity at 1 uM relative to control
[10] = system: NCI-H322M; experiment: Antiproliferative activity against human NCI-H322M cells after 3 days by sulforhodamine B assay; assay type: functional; settings: 72 h; outline: as §1
[11] = target: Mitogen-activated protein kinase 1 (Homo sapiens) (UniProt P28482); experiment: Inhibition of human MAPK1 assessed as residual activity at 1 uM relative to control
Chain of Mitogen-activated protein kinase 1 (Homo sapiens) (P28482 whole entry): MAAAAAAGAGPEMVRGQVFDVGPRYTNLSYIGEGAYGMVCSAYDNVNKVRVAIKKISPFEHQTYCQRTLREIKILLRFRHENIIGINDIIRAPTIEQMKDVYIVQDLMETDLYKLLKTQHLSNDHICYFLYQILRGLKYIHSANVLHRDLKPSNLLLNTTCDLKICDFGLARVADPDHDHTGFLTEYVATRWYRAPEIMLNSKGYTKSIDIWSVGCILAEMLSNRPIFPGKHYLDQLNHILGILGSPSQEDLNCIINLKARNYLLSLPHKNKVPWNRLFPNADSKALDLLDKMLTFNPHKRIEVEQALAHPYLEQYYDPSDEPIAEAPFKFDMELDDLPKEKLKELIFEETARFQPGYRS

[12] = target: Vascular endothelial growth factor receptor 2 (Homo sapiens) (UniProt P35968); experiment: Inhibition of VEGF-R2 (unknown origin) assessed as residual activity at 1 uM relative to control
[13] = target: Serine/threonine-protein kinase SIK1 (Homo sapiens) (UniProt P57059); experiment: Inhibition of human SIK assessed as residual activity at 1 uM relative to control
[14] = target: Serine/threonine-protein kinase Nek7 (Homo sapiens) (UniProt Q8TDX7); experiment: Inhibition of human NEK7 assessed as residual activity at 1 uM relative to control
[15] = system: MCF7; experiment: Cell cycle arrest in human MCF7 cells assessed as accumulation at S phase at 0.5 uM after 24 hrs using propidium iodide staining by FACS analysis (reference value: 18.59%); assay type: functional
[16] = target: Mitogen-activated protein kinase 8 (Homo sapiens) (UniProt P45983); experiment: Inhibition of human JNK1alpha1 assessed as residual activity at 1 uM relative to control
Chain of Mitogen-activated protein kinase 8 (Homo sapiens) (P45983 whole entry): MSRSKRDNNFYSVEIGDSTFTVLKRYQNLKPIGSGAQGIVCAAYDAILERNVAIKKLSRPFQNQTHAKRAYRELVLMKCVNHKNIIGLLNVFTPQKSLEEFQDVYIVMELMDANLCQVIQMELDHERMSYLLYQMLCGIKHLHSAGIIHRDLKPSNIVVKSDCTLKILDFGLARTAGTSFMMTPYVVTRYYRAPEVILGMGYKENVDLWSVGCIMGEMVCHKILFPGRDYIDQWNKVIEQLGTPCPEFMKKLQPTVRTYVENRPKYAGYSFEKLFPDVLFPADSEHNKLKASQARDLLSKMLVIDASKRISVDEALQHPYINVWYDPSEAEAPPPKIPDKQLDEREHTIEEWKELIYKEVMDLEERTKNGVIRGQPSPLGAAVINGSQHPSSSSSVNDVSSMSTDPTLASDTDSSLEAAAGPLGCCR

[17] = target: Cyclin-dependent kinase 1/cyclin B1 (Homo sapiens) (UniProt P06493+P14635); experiment: Inhibition of human CDK1/cyclinB assessed as residual activity at 1 uM relative to control; assay type: protein-complex assay
[18] = target: T1, Casein kinase II (Homo sapiens); experiment: Inhibition of CK2 in human MCF7 cells assessed as time of delay for GSK3beta phosphorylation at Ser9 at 1 uM by Western blot analysis; assay type: cell-based
Outline: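 MCF7 cells were grown at 37 °C and 5% CO2 in DMEM with 10% heat-inactivated FBS and penicillin/streptomycin. Cells were exposed to 1 µM for the indicated times, with DMSO as the untreated control. Extracts were made in urea lysis buffer, and 20–40 µg protein was run on 10% SDS–PAGE. Blots were probed with primary antibodies (1:1000, overnight, 4 °C) and read by ECL, with β-actin as loading control.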

[19] = system: HT-29; experiment: Antiproliferative activity against human HT-29 cells after 3 days by SRB assay; assay type: functional, cell-based; settings: HT-29, 72 h
Outline: (§2)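 Cells grown at 37 °C, 5% CO2, with 10% heat-inactivated FBS: LXFL529L in RPMI 1640, MCF7 and HT29 in DMEM. Seeded, allowed 24 h growth, then exposed to the drug at various concentrations for 3 days in serum medium. Fixed with TCA for 1 h at 4 °C, stained with 0.4% SRB, eluted in 10 mM Tris pH 10.5, read at 570 nm as % T/C. IC50 taken from dose–response curves of at least three independent experiments.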

[20] = target: Serine/threonine-protein kinase PAK 6 (Homo sapiens) (UniProt Q9NQU5); experiment: Inhibition of human PAK6 assessed as residual activity at 1 uM relative to control
Chain of Serine/threonine-protein kinase PAK 6 (Homo sapiens) (Q9NQU5 whole entry, looked up): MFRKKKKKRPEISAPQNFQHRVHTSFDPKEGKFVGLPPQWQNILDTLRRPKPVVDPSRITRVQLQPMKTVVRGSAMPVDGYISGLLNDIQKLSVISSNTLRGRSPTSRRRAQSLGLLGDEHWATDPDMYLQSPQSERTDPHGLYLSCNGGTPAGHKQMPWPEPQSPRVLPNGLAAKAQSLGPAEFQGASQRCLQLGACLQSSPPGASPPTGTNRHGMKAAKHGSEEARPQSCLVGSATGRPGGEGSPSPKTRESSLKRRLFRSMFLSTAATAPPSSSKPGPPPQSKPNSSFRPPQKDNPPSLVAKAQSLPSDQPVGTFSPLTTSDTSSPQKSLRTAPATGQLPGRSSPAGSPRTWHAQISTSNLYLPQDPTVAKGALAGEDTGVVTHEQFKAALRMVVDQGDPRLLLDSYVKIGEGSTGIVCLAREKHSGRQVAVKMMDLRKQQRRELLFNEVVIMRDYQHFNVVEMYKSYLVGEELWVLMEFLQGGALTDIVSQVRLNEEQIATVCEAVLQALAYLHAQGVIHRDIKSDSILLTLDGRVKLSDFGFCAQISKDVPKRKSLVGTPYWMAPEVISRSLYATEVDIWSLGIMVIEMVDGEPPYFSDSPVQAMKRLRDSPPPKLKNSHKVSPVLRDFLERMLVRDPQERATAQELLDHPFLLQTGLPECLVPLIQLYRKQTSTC

[21] = Antiproliferative activity against human LXFL 529L cells after 3 days by SRB assay; assay type: functional, cell-based; settings: 72 h; outline: as §2
[22] = target: Tyrosine-protein kinase ITK/TSK (Homo sapiens) (UniProt Q08881); experiment: Inhibition of human Itk assessed as residual activity at 1 uM relative to control
Chain of Tyrosine-protein kinase ITK/TSK (Homo sapiens) (Q08881 whole entry): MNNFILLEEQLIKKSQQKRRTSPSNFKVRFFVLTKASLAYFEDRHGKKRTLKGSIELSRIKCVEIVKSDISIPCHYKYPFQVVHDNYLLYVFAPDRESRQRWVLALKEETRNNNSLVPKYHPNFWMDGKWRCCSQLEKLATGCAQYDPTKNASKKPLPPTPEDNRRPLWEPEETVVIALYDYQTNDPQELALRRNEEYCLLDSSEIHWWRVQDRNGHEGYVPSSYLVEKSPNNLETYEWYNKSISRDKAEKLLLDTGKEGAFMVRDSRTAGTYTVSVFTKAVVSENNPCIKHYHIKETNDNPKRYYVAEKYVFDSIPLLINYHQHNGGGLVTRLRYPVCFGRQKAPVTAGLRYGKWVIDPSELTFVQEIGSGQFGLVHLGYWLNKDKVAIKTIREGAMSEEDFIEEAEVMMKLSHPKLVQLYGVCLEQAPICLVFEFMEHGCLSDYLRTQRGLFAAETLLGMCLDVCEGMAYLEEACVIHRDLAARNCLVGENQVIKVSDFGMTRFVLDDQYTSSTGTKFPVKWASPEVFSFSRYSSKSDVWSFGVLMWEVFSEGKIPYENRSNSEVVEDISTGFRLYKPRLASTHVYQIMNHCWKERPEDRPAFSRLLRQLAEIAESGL

[23] = target: Maternal embryonic leucine zipper kinase (Homo sapiens) (UniProt Q14680); experiment: Inhibition of human MELK assessed as residual activity at 1 uM relative to control
Chain of Maternal embryonic leucine zipper kinase (Homo sapiens) (Q14680 whole entry, looked up): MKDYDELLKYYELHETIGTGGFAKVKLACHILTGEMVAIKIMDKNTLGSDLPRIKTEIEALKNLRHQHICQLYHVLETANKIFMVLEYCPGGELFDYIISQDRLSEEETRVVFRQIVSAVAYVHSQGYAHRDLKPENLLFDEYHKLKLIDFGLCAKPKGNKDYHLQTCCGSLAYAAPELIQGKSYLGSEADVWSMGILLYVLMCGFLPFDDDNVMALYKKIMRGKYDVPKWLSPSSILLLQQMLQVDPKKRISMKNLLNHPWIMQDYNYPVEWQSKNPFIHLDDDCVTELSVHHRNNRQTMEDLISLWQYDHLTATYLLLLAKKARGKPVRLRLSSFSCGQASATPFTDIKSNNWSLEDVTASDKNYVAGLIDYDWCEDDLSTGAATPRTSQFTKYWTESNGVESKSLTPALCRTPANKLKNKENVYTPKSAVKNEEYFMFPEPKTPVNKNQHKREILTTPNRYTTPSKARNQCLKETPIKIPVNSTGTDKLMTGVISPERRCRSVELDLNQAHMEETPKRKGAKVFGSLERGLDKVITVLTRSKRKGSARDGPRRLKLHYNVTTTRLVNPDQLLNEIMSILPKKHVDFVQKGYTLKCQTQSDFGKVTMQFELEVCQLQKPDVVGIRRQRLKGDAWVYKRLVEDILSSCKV

[24] = target: Serine/threonine-protein kinase B-raf (Homo sapiens) (UniProt P15056); experiment: Inhibition of wild type B-RAF (unknown origin) assessed as residual activity at 10 uM relative to control
Chain of Serine/threonine-protein kinase B-raf (Homo sapiens) (P15056 whole entry): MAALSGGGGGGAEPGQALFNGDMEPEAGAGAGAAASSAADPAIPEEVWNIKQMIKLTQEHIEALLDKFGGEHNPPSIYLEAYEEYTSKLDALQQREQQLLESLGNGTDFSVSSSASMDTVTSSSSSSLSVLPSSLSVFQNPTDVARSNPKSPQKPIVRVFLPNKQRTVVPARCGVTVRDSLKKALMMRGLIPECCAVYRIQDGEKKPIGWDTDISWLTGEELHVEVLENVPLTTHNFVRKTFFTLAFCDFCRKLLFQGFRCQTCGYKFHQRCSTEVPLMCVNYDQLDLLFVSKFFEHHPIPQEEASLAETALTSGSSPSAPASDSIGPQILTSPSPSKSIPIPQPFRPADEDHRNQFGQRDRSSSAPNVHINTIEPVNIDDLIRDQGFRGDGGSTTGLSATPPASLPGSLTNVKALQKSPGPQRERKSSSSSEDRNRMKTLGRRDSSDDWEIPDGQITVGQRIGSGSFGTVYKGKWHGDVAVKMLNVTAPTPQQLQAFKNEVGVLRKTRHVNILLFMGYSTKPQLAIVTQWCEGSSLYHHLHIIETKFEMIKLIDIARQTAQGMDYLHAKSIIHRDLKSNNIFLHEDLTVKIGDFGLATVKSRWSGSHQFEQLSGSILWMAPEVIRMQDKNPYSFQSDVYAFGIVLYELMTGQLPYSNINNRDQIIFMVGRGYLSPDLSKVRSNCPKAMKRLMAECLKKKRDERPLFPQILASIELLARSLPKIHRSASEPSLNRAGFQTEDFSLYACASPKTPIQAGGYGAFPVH

[25] = target: Serine/threonine-protein kinase mTOR (Homo sapiens) (UniProt P42345); experiment: Inhibition of human mTOR assessed as residual activity at 1 uM relative to control
[26] = target: High affinity nerve growth factor receptor (Homo sapiens) (UniProt P04629); experiment: Inhibition of human TrkA assessed as residual activity at 1 uM relative to control
[27] = target: T2, Serine/threonine-protein kinase Chk1 (Homo sapiens) (UniProt O14757); experiment: Inhibition of CHK1 (unknown origin) assessed as residual activity at 10 uM relative to control
T2 sequence (whole entry): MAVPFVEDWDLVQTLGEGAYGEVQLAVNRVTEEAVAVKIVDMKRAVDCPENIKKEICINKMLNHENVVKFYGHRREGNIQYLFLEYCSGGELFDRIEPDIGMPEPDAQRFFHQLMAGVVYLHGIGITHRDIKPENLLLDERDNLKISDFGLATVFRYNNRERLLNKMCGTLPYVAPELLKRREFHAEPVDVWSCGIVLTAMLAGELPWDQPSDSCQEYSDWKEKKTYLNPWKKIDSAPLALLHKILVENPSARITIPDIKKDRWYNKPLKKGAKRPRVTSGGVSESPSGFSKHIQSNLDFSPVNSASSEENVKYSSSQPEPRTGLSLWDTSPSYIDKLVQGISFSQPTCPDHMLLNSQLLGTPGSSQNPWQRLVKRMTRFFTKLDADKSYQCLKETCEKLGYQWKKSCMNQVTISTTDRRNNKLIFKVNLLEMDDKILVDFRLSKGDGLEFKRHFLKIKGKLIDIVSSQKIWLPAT

[28] = target: Hepatocyte growth factor receptor (Homo sapiens) (UniProt P08581); experiment: Inhibition of human Met assessed as residual activity at 1 uM relative to control
Chain of Hepatocyte growth factor receptor (Homo sapiens) (P08581 whole entry): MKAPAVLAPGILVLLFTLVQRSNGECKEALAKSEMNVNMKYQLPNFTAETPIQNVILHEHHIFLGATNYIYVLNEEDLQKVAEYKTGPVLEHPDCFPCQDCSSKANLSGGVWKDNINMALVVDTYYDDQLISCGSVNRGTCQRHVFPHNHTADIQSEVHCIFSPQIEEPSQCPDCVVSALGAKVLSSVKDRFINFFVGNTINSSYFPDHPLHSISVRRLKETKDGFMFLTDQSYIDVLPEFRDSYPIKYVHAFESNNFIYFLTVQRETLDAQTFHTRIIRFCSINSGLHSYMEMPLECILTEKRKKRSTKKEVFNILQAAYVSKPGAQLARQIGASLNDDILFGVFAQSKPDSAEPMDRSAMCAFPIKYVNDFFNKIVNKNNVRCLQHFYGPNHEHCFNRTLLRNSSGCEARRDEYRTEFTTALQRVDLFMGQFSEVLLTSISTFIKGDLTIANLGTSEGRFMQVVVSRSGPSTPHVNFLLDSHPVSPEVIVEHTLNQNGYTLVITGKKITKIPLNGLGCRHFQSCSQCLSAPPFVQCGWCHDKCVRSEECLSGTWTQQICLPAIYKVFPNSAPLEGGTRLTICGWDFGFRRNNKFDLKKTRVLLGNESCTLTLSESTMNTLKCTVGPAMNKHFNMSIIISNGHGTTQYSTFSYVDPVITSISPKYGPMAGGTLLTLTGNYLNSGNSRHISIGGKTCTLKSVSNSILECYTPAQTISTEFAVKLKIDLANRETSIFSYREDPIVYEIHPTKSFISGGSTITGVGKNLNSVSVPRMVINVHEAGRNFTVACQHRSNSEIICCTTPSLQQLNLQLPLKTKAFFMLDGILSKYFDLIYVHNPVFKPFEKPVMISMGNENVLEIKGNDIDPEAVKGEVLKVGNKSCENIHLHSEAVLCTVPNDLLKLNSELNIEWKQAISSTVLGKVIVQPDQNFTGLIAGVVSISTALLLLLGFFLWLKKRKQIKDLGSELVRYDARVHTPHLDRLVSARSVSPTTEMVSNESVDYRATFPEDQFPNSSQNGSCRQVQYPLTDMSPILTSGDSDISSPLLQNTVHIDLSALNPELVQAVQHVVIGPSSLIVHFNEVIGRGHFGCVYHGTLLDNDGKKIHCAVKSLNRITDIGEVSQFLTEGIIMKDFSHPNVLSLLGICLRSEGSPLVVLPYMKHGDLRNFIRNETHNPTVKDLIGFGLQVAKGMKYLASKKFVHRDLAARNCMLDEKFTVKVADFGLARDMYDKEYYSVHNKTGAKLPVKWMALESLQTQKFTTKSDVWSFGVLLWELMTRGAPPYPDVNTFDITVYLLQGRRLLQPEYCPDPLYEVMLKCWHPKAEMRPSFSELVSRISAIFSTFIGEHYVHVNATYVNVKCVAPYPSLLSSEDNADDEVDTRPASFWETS

Activity [2]: 66% | Activity [3]: 136% | GI50 [4]: 1480 nM | Activity [5]: 90% | Activity [6]: 49% | Activity [8]: 105% | Activity [9]: 107% | GI50 [10]: 282 nM | Activity [11]: 96% | Activity [12]: 93% | Activity [13]: 32% | Activity [14]: 57% | Activity [16]: 97% | Activity [17]: 101% | TIME [18]: 0.5 h | pIC50 [19]: 5.70 | Activity [20]: 51% | Activity [22]: 106% | Activity [23]: 87% | Activity [24]: 94% | Activity [25]: 99% | Activity [26]: 127% | Activity [27]: 99% | Activity [28]: 77%
SMILES: O=C1Nc2ncccc2/C1=C1/Nc2ncccc2C1=O
GI50 [1]: 502 nM | GI50 [7]: 2730 nM | Activity [15]: 17.48% | pIC50 [21]: 7.22
